Sampled rows, rich in hits. Any-hit rate of the full collection: about 3.1%.
KCNK9 block: blocks the human KCNK9 two-pore domain potassium channel; Q9NPC2; HEK293 KCNK9, FluxOR thallium flux fluorescence; hits give low values; B-score at 10 µM; actives 1.2% (n = 310,000); AID 488922;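 active means ratio B-score over 3 SD below the library mean, with starting fluorescence within 5 SD of its mean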;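 further: negative B-score means less thallium flux so channel inhibition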
Target sequence (Q9NPC2 whole entry, looked up, the tested form may be a part): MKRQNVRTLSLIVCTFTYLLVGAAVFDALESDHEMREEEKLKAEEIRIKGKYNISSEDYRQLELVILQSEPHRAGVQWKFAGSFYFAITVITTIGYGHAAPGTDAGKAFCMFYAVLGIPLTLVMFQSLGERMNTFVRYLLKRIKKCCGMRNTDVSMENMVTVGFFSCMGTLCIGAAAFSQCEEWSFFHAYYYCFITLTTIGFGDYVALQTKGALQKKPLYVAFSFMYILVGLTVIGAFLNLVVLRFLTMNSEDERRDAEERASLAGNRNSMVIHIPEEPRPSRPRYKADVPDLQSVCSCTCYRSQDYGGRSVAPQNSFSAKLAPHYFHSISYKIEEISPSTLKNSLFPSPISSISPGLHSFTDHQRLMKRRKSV
KCNQ1 inh: human KCNQ1 channel inhibition; CHO-K1 KCNQ1, FluxOR thallium flux fluorescence; hits give high values; B-score at 10 µM; actives 1.3% (n = 310,000); AID 2642;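 active means compounds whose thallium flux B-score, printed positive for inhibition, exceeds three library SD while starting fluorescence stays within three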;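 further: channel opened by potassium depolarization with thallium stimulus after 20 min compound exposure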
KCNK3 block: human KCNK3 channel inhibition, primary screen | O14649 | CHO-KCNK3 thallium flux, FluxOR fluorescence; hits give low values | B-score at 10 µM | actives 0.84% (n = 340,000) | AID 602410;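 active means B-score under library mean minus 4 SD, starting fluorescence ratio at most library mean plus 5 SD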;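 further: more negative B-score means stronger inhibition of thallium flux through KCNK3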
KCNQ1 pot: potentiates or activates the human KCNQ1 potassium channel | P51787 | CHO-K1 KCNQ1, thallium flux FluxOR fluorescence; hits give high values | B-score at 10 µM | actives 0.35% (n = 310,000) | AID 2648;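 active means fluorescence ratio B-score, a plate-corrected score, at least three library SD, with initial intensity B-score within 5 SD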
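Assay system: CHO-K1 cells stably expressing KCNQ1. Medium: assay buffer for compound exposure, DMSO matched across wells. Timing: 37 °C overnight plating, 90-min dark dye load, 20-min compound pretreatment. Signal: kinetic FluxOR fluorescence, 10 s baseline plus 110 s post-stimulus.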
hERG rescue: shields human hERG channel from block by proarrhythmic agents; Q12809; CHO-hERG, FluxOR thallium flux, dofetilide IC70 present; activation (rescue from dofetilide block), less the hit threshold, % at 10 µM; actives 0.51% (n = 310,000);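 active means activation above the mean of controls blocked by dofetilide plus 5 SD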;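 further: thallium influx through hERG after potassium depolarization seen as dye fluorescence rise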
The depositor's hits bear a star; i = inactive; . = no result given.

SMILES | KCNK9 block | KCNQ1 inh | KCNK3 block | KCNQ1 pot | hERG rescue
CCOC(=O)/C(=N\Nc1ccccc1Cl)N1CCN(C)CC1 | i | i | i | i | -5.6
N#CC1=C(N)Oc2ccc3ccc(O)cc3c2C1c1cccnc1 (stereo unspecified) | i | i | i | i | -3.8
Fc1cccc2sc(N3CCCCC3)nc12 | i | i | i | i | -8.1
COc1ccc(OC)c(NC(=O)CSc2nnc3ccc(-c4ccccn4)nn23)c1 | i | i | i | i | -0.8
COCCN(C(=O)COC(=O)c1ccc(C=O)cc1)c1c(N)n(Cc2ccccc2)c(=O)[nH]c1=O | i | i | i | i | -15.3
COc1cc(/C=C2\SC(=Nc3ccccc3)N(Cc3ccco3)C2=O)ccc1OC(C)C(=O)O (stereo unspecified) | i | i | i | i | -10.5
CN(/N=C/c1cc(Br)cc(Br)c1O)c1cccc(C(F)(F)F)n1 | -7.14* | i | i | i | -8.1
COc1ccc(CC(=O)Nc2oc(-c3ccccc3)c(-c3ccccc3)c2C#N)cc1OC | i | i | i | i | -11.3
Cc1ccc(C(=O)Nc2nc3ccccc3c(=O)s2)cc1 | i | i | i | 35* | 23.1*
CCN1CCN(CCCNC(=O)c2ccc(/C=C3/Oc4ccccc4N(Cc4cccc(C)c4)C3=O)cc2)CC1 | i | 7* | i | i | -14.4
O=C1c2ccccc2C(=O)N1Cc1nc2ccccc2c(=O)n1CCCn1ccnc1 | i | i | i | i | 9.8*
CC1=C(CC(=O)c2ccc(Cl)cc2)C(=O)c2ccccc2C1=O | -6.74* | i | i | i | -9.6
CCN(CCCn1c(=S)[nH]c2ncccc2c1=O)c1ccccc1 | i | i | i | i | 38.2*
O=[N+]([O-])c1cccc(COc2cccc(CN3CCCCC3)c2)c1 | . | . | i | . | .
CC1(C)NC(=O)N(CCC(=O)Nc2cc(C(F)(F)F)ccc2Cl)C1=O | . | . | i | . | .
Cc1cc(=O)oc2cc(NC(=O)c3cc(F)ccc3F)ccc12 | . | . | i | . | .
O=C(N/N=C/c1cccnc1)c1ccccc1Br | i | i | i | i | 2.1
CC12c3ccccc3C(c3ccccc31)C1C(=O)N(c3cccnc3)C(=O)C12 (stereo unspecified) | -7.56* | i | i | i | -7.9
COc1ccc(NC(=S)Nc2ccc(C)c(Cl)c2)cc1OC | i | i | i | i | -8.4
Cc1sc2ncnc(N3CCN(S(=O)(=O)c4ccc(C(C)(C)C)cc4)CC3)c2c1C | . | . | i | . | .
CCN1CCCC(OC(=O)c2cc(-c3ccccc3Cl)nc3ccccc23)C1 (stereo unspecified) | -6.66* | i | i | i | -11.0
O=C(c1ccco1)N1CCN(Cc2cc(=O)c(OCc3ccc(F)cc3)co2)CC1 | i | i | i | i | -10.2
O=C(NCCN1CCOCC1)c1cc(-c2ccccc2Cl)on1 | i | i | i | i | 5.1*
COc1ccc(C(=O)OCC(=O)N2CCCCCC2)cc1S(=O)(=O)N1CCOCC1 | . | . | i | . | .
CN1/C(=C\C(=S)Nc2ccccc2)C(C)(C)c2ccccc21 | -6.9* | i | i | i | -4.1
SMILES | KCNK9 block | KCNQ1 inh | KCNK3 block | KCNQ1 pot | hERG rescue
Cc1csc(=O)n1CCC(=O)OC(C)C(=O)NCc1ccccc1 (stereo unspecified) | . | . | i | . | .
O=C(Cn1cnc([N+](=O)[O-])c1)Nc1cc(Oc2ccc(Cl)cc2Cl)cc([N+](=O)[O-])c1 | i | 8* | i | i | -7.9
Cc1cn2c(nc1=O)OC1C(O)C(COC(=O)c3ccccc3)OC12 (stereo unspecified) | i | i | i | i | 5.0*
CC(=O)Nc1cccc(-c2nnc3c4ccccc4c(C)nn23)c1 | i | i | . | i | 51.6*
COc1ccccc1NC(=O)c1ccc(NC(=O)COC(=O)C2CC2C)cc1 (stereo unspecified) | i | i | i | i | -5.1
CCC(CO)NCC#Cc1ccccc1 (stereo unspecified) | i | i | i | i | -7.6
COc1ccc(NC(=O)CN2C(=O)NC(c3ccccc3)(c3ccccc3)C2=O)cc1 | i | i | i | i | -6.1
O=C1/C(=C/c2ccc(O)c([N+](=O)[O-])c2)SC(=S)N1Cc1ccccc1 | i | 8* | i | i | -13.8
Cc1ccc(NC(=O)c2sccc2-n2cccc2)c(C)c1 | -8.09* | i | i | i | -17.2
COC(=O)c1c(C)nc(C)c(C(=O)OC)c1-c1cccs1 | i | i | i | i | 8.1*
CCCCCC(=O)Nc1nc(C)c(-c2csc(Nc3cc(OC)ccc3OC)n2)s1 | -7.25* | i | i | i | -9.9
